In brackets after ≈: the same amount, converted by molar mass.
Columns and labels:
Type in all cases: functional
Pseudomonas aeruginosa = assay: In vitro minimum inhibitory concentration against Pseudomonas aeruginosa ATCC 10145
Escherichia coli = assay: In vitro minimum inhibitory concentration against Escherichia coli SKF 12140
Streptococcus pneumoniae = assay: In vitro minimum inhibitory concentration against Streptococcus pneumoniae UC41
Staphylococcus aureus = assay: In vitro minimum inhibitory concentration against Staphylococcus aureus Tour
[1] = test system: Staphylococcus epidermidis; assay: In vitro minimum inhibitory concentration against Staphylococcus epidermis ATCC 12228
Proteus vulgaris = assay: In vitro minimum inhibitory concentration against Proteus vulgaris X 19 ATCC 881
Streptococcus pyogenes [2] = assay: Subcutaneously administration into mice infected with Streptococcus pyogenes C 203; details: sc
Summary of the method: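 Mice (five per treatment group, five groups) infected intraperitoneally with about 10⁵ cells of Strep. pyogenes C 203, about 100× the LD50. ED50 (mg/kg) was calculated from the percentage of mice surviving at each dose on day 7.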

Streptococcus pyogenes [3] = assay: In vitro minimum inhibitory concentration against Streptococcus pyogenes C 203
Enterococcus faecalis = assay: In vitro minimum inhibitory concentration against Streptococcus faecalis ATCC 7080
[4] = test system: Staphylococcus haemolyticus; assay: In vitro minimum inhibitory concentration against Staphylococcus hemolyticus 602 cell line; details: strain 602

SMILES	MIC (Pseudomonas aeruginosa) [µg/mL]	MIC (Escherichia coli) [µg/mL]	MIC (Streptococcus pneumoniae) [µg/mL]	MIC (Staphylococcus aureus) [µg/mL]	MIC [1] [µg/mL]	MIC (Proteus vulgaris) [µg/mL]	ED50 (Streptococcus pyogenes [2]) [mg/kg]	MIC (Streptococcus pyogenes [3]) [µg/mL]	MIC (Enterococcus faecalis) [µg/mL]	MIC [4] [µg/mL]
CNCCNC(=O)[C@H]1NC(=O)[C@H]2NC(=O)[C@H](NC(=O)[C@@H]3NC(=O)[C@H]4NC(=O)[C@@H](Cc5ccc(c(Cl)c5)Oc5cc3cc(c5O)Oc3ccc(cc3Cl)[C@H]2O)NC(=O)[C@H](N)c2ccc(O)c(c2)Oc2cc(O)cc4c2)c2ccc(O)c(c2)-c2c(O)cc(O)cc21	32 (≈ 25.5 µM)	4 (≈ 3.19 µM)	0.12 (≈ 0.0956 µM)	0.06 (≈ 0.0478 µM)	0.03 (≈ 0.0239 µM)	32 (≈ 25.5 µM)	2.2	0.06 (≈ 0.0478 µM)	0.12 (≈ 0.0956 µM)	0.06 (≈ 0.0478 µM)
CNCCCNC(=O)[C@H]1NC(=O)[C@H]2NC(=O)[C@H](NC(=O)[C@@H]3NC(=O)[C@H]4NC(=O)[C@@H](Cc5ccc(c(Cl)c5)Oc5cc3cc(c5O)Oc3ccc(cc3Cl)[C@H]2O)NC(=O)[C@H](N)c2ccc(O)c(c2)Oc2cc(O)cc4c2)c2ccc(O)c(c2)-c2c(O)cc(O)cc21	16 (≈ 12.6 µM)	4 (≈ 3.15 µM)	0.12 (≈ 0.0946 µM)	0.06 (≈ 0.0473 µM)	0.06 (≈ 0.0473 µM)	16 (≈ 12.6 µM)	0.95	0.06 (≈ 0.0473 µM)	0.12 (≈ 0.0946 µM)	0.25 (≈ 0.197 µM)
CN(C)CCCCCNC(=O)[C@H]1NC(=O)[C@H]2NC(=O)[C@H](NC(=O)[C@@H]3NC(=O)[C@H]4NC(=O)[C@@H](Cc5ccc(c(Cl)c5)Oc5cc3cc(c5O)Oc3ccc(cc3Cl)[C@H]2O)NC(=O)[C@H](N)c2ccc(O)c(c2)Oc2cc(O)cc4c2)c2ccc(O)c(c2)-c2c(O)cc(O)cc21	64 (≈ 48.8 µM)	8 (≈ 6.1 µM)	0.12 (≈ 0.0915 µM)	0.06 (≈ 0.0458 µM)	0.06 (≈ 0.0458 µM)	128 (≈ 97.6 µM)	0.72	0.06 (≈ 0.0458 µM)	0.12 (≈ 0.0915 µM)	0.12 (≈ 0.0915 µM)
CN1CCN(C(=O)[C@H]2NC(=O)[C@H]3NC(=O)[C@H](NC(=O)[C@@H]4NC(=O)[C@H]5NC(=O)[C@@H](Cc6ccc(c(Cl)c6)Oc6cc4cc(c6O)Oc4ccc(cc4Cl)[C@H]3O)NC(=O)[C@H](N)c3ccc(O)c(c3)Oc3cc(O)cc5c3)c3ccc(O)c(c3)-c3c(O)cc(O)cc32)CC1	32 (≈ 25 µM)	16 (≈ 12.5 µM)	0.12 (≈ 0.0937 µM)	0.06 (≈ 0.0468 µM)	0.03 (≈ 0.0234 µM)	64 (≈ 50 µM)	0.95	0.12 (≈ 0.0937 µM)	0.12 (≈ 0.0937 µM)	–
CCN1CCCC1CNC(=O)[C@H]1NC(=O)[C@H]2NC(=O)[C@H](NC(=O)[C@@H]3NC(=O)[C@H]4NC(=O)[C@@H](Cc5ccc(c(Cl)c5)Oc5cc3cc(c5O)Oc3ccc(cc3Cl)[C@H]2O)NC(=O)[C@H](N)c2ccc(O)c(c2)Oc2cc(O)cc4c2)c2ccc(O)c(c2)-c2c(O)cc(O)cc21 (some centres not stated)	64 (≈ 48.9 µM)	4 (≈ 3.06 µM)	0.06 (≈ 0.0458 µM)	0.06 (≈ 0.0458 µM)	0.06 (≈ 0.0458 µM)	32 (≈ 24.4 µM)	1.25	0.06 (≈ 0.0458 µM)	0.12 (≈ 0.0917 µM)	0.12 (≈ 0.0917 µM)
CN(C)CCN(C)C(=O)[C@H]1NC(=O)[C@H]2NC(=O)[C@H](NC(=O)[C@@H]3NC(=O)[C@H]4NC(=O)[C@@H](Cc5ccc(c(Cl)c5)Oc5cc3cc(c5O)Oc3ccc(cc3Cl)[C@H]2O)NC(=O)[C@H](N)c2ccc(O)c(c2)Oc2cc(O)cc4c2)c2ccc(O)c(c2)-c2c(O)cc(O)cc21	64 (≈ 49.9 µM)	8 (≈ 6.23 µM)	0.06 (≈ 0.0468 µM)	0.06 (≈ 0.0468 µM)	0.06 (≈ 0.0468 µM)	64 (≈ 49.9 µM)	1.25	0.06 (≈ 0.0468 µM)	0.12 (≈ 0.0935 µM)	0.06 (≈ 0.0468 µM)
CCCCN(CCCC)CCCNC(=O)[C@H]1NC(=O)[C@H]2NC(=O)[C@H](NC(=O)[C@@H]3NC(=O)[C@H]4NC(=O)[C@@H](Cc5ccc(c(Cl)c5)Oc5cc3cc(c5O)Oc3ccc(cc3Cl)[C@H]2O)NC(=O)[C@H](N)c2ccc(O)c(c2)Oc2cc(O)cc4c2)c2ccc(O)c(c2)-c2c(O)cc(O)cc21	64 (≈ 46.8 µM)	8 (≈ 5.85 µM)	0.12 (≈ 0.0878 µM)	0.12 (≈ 0.0878 µM)	0.06 (≈ 0.0439 µM)	32 (≈ 23.4 µM)	0.72	0.06 (≈ 0.0439 µM)	0.12 (≈ 0.0878 µM)	–
N[C@H]1C(=O)N[C@@H]2Cc3ccc(c(Cl)c3)Oc3cc4cc(c3O)Oc3ccc(cc3Cl)[C@@H](O)[C@@H]3NC(=O)[C@H](NC(=O)[C@@H]4NC(=O)[C@@H](NC2=O)c2cc(O)cc(c2)Oc2cc1ccc2O)c1ccc(O)c(c1)-c1c(O)cc(O)cc1[C@@H](C(=O)NCCN1CCCC1)NC3=O	64 (≈ 49.4 µM)	8 (≈ 6.18 µM)	0.12 (≈ 0.0927 µM)	0.06 (≈ 0.0463 µM)	0.016 (≈ 0.0124 µM)	64 (≈ 49.4 µM)	1.6	0.06 (≈ 0.0463 µM)	0.12 (≈ 0.0927 µM)	–

From ChEMBL document CHEMBL1124366, “Synthesis and biological properties of N63-carboxamides of teicoplanin antibiotics. Structure-activity relationships” (J Med Chem, 1989)
